This data set is described as follows: Toxicity liver stage against HepG2, at 10uM. It counts as cell-based. Further details: test concentration 10 uM, cell line HepG2-A16-CD81EGFP. The note with it: human, HepG2-A16-CD81EGFP cells; read-out: INHIBITION
The procedure, abridged: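 Uninfected HepG2-A16-CD81EGFP cells, 3 × 10^3 per well, 1536-well, plated on prespotted compound at 10 μM final, parasite-free screening media added to match infected plates; puromycin 10 μM positive, DMSO 0.5% negative; run in parallel with 48 h PbLuc assay at 37 °C, 5% CO2; viability by CellTiter-Glo luminescence, normalized to controls.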
Turning to `COCc1nccc(C2CCCN(Cc3ccc(C#N)cc3F)C2)n1` (configuration not stated), the cytotoxicity at 10 µM came to 27.3%.

Consider `CCN(CC)c1ccc(CNS(=O)(=O)C2CCOCC2)cc1F`, for which the cytotoxicity at 10 µM is -13.4%.

Turning to `Cc1nc(C)n(C2CCCN(C(=O)CCOC(C)C)C2)n1` (configuration not stated), the cytotoxicity at 10 µM is -1.92%.

On to `Cc1nc(CN2CCC3(CCN(c4cnn(C)c4)C3=O)C2)cs1` (configuration not stated), for which the cytotoxicity at 10 µM is 4.15%.

Turning to `OC[C@H]1CN(Cc2c(Cl)cccc2Cl)C[C@H]1CN1CCCCC1`, the cytotoxicity at 10 µM is -140%.

Consider `Cc1ccc(Cn2nc(C)c3c(C(=O)O)c(Cl)c(C)nc32)cc1`, for which the cytotoxicity at 10 µM was 5.53%.

As to `NC(=O)NC(=O)CCN1CCCC1c1cccc2c1OCCO2` (configuration not stated), the cytotoxicity at 10 µM is -5.35%.

Consider `Cc1cc(S(=O)(=O)N2CCC(S(C)(=O)=O)C2)ccc1F` (configuration not stated), for which the cytotoxicity at 10 µM worked out at 0.246%.

On to `CC(C)Cc1ncc2c(n1)CN(c1cc(N)nc(N)n1)C2`, for which the cytotoxicity at 10 µM is -6.27%.

Take `CCOCCOC(C)C(=O)Nc1ccc2ccn(CCN(C)C)c2c1` (configuration not stated): the cytotoxicity at 10 µM was determined as 10.1%.

On to `Cc1ccc(CCNC(=O)CC2COCCN2S(=O)(=O)N(C)C)s1` (configuration not stated), for which the cytotoxicity at 10 µM is 1.69%.

For the compound `Cc1cc(CN(C)C2CCN(c3cccc(-c4cscn4)c3)CC2)on1`, the cytotoxicity at 10 µM is -0.371%.

`COCC1CC2(CCN(C(=O)c3ccco3)CC2)CN1C(C)C` (configuration not stated): the cytotoxicity at 10 µM stood at 4.71%.

For the compound `CCC(C)N(Cc1sccc1C)C(=O)c1cnc[nH]1` (configuration not stated), the cytotoxicity at 10 µM was determined as 5.55%.

With `Clc1cc(CN2CCCC2Cn2cncn2)c2ncccc2c1` (configuration not stated), the cytotoxicity at 10 µM was found to be 1.28%.

As to `Cc1nc(C2CCN(C(C)C)CC2)sc1Br`, the cytotoxicity at 10 µM is -3.02%.

For the compound `CC(C)c1nc(C2CCCN(C(=O)CCn3ccccc3=O)C2)no1` (configuration not stated), the cytotoxicity at 10 µM is -18.4%.

Consider `Cn1cc(CN2CCc3ncnc(C4CCOC4)c3CC2)cn1` (configuration not stated), for which the cytotoxicity at 10 µM is -7.46%.

Regarding `O=S1(=O)CCC(N2CCN(c3cc(C(F)(F)F)ccn3)CC2)C1` (configuration not stated), the cytotoxicity at 10 µM was -3.97%.

`O=C(O)c1csc(S(=O)(=O)Nc2cccc(OCC(F)(F)F)c2)c1`: the cytotoxicity at 10 µM was -13.1%.

As to `CS(=O)(=O)N1CCO[C@@H]2CN(C(=O)COC3CCCC3)C[C@@H]2C1`, the cytotoxicity at 10 µM was determined as 7.04%.

With `CN(Cc1csc2ccccc12)C(=O)NC1CCS(=O)(=O)C1` (configuration not stated), the cytotoxicity at 10 µM was -42.1%.

For `c1cncc(N2CCCn3nnc(CN4CCCCC4)c3C2)c1`, the cytotoxicity at 10 µM stood at 1.24%.

Regarding `Cc1ccc(NC2CCN(C(=O)c3ccco3)CC2)nn1`, the cytotoxicity at 10 µM was -14.3%.

Regarding `Cc1cc(-c2nn(C)c(Cl)c2CN2CC[C@H](CO)[C@@H](O)C2)no1`, the cytotoxicity at 10 µM came to 2.45%.

Regarding `COc1cccc(CNC(=O)C(C)N2CC(n3nc(C)cc3C)C2)c1` (configuration not stated), the cytotoxicity at 10 µM was found to be 0.868%.

As for `CCn1cc(CN2CCCN(C(=O)Cc3cccs3)CC2)cn1`, the cytotoxicity at 10 µM is -2.76%.

On to `Cc1nn(C)c2c(NCc3cccnc3)nc(C(C)C)nc12`, for which the cytotoxicity at 10 µM was 10.5%.

On to `CS(=O)(=O)N1CCC2(CCCN(Cc3ccccn3)C2)CC1`, for which the cytotoxicity at 10 µM was -121%.

On to `Cc1noc(C)c1-c1ccnc(C2CCNCC2)c1`, for which the cytotoxicity at 10 µM was -8.41%.

Regarding `Cc1cc(C(=O)N2CCOC(c3nc(C)n[nH]3)C2)[nH]n1` (configuration not stated), the cytotoxicity at 10 µM was -11.7%.

As to `CCOc1nnc(CN(C)C2CCCN(c3ccc(C)nn3)C2)s1` (configuration not stated), the cytotoxicity at 10 µM turned out to be 13.2%.

Take `Cc1nn(C)cc1Cn1c(=O)ccc2ccccc21`: the cytotoxicity at 10 µM was -12.5%.

As to `CC(CNC(=O)c1c[nH]nn1)Oc1ccc(Cl)cc1` (configuration not stated), the cytotoxicity at 10 µM was 9.27%.

In the case of `Cc1cnn(CC2CCCN2CC(=O)N(C)Cc2ccc(C)o2)c1` (configuration not stated), the cytotoxicity at 10 µM is -7.19%.

Take `CN(C)Cc1cn2c(n1)CN(C1CCOC1)CC2` (configuration not stated): the cytotoxicity at 10 µM stood at 6.43%.

In the case of `Cn1cncc1CN1CCCC1c1cncc(Oc2ccc(F)cc2)n1` (configuration not stated), the cytotoxicity at 10 µM is -17.3%.

Turning to `Cc1cccc(-c2nc(CN3CCn4c(nnc4C4CC4)C3)no2)c1`, the cytotoxicity at 10 µM turned out to be 3.33%.

As to `O=c1cc2c(nn1CN1CCN(c3ccccc3)CC1)CCCC2`, the cytotoxicity at 10 µM was -9.58%.

In the case of `Cc1cc(C2CCCN2Cc2nc(-c3ccco3)no2)on1` (configuration not stated), the cytotoxicity at 10 µM was determined as 7.53%.

As to `Cn1nc2c(cc1=O)CN(CCN1CCCC1=O)CC2`, the cytotoxicity at 10 µM was -31.1%.

In the case of `CCC(C#N)NC(=O)c1sccc1OC` (configuration not stated), the cytotoxicity at 10 µM turned out to be 1.88%.

Regarding `O=C1CCC2(CCN(Cc3cscn3)CC2)CN1C1CCC(O)CC1` (configuration not stated), the cytotoxicity at 10 µM was -4.33%.

For `O=C(c1ccccn1)N1CCC(Oc2ncccc2Cl)CC1`, the cytotoxicity at 10 µM came to 3.07%.

In the case of `CC(C)N(Cc1nccn1C)C(=O)c1cnc(O)cn1`, the cytotoxicity at 10 µM is -1.82%.

As to `CN(Cc1ccc(F)cc1)CC1(O)CCN(C(=O)c2ccccn2)C1` (configuration not stated), the cytotoxicity at 10 µM was -3%.

For `CCC(C)NS(=O)(=O)c1ccc(C=Cc2onc(C)c2NC(C)=O)cc1` (configuration not stated), the cytotoxicity at 10 µM is -10.7%.

For `COc1cc(CNC2CCc3nc(C(C)C)nn3C2)cc2c1OCO2` (configuration not stated), the cytotoxicity at 10 µM is -5.82%.

Consider `CC(C)c1nccn1-c1nccnc1C1CCCN1Cc1ccccc1` (configuration not stated), for which the cytotoxicity at 10 µM was -0.943%.

As to `CN1CC(=O)N(c2cccc(F)c2)CC12CCN(Cc1nccs1)C2` (configuration not stated), the cytotoxicity at 10 µM was 2.08%.

Consider `CNc1cccc(C2CCN(C(=O)c3cccnc3)CC2)n1`, for which the cytotoxicity at 10 µM was -7.27%.

With `NC(=O)CN1CCCC1c1ccccc1Br` (configuration not stated), the cytotoxicity at 10 µM amounted to 4.01%.

In the case of `NC(=O)C1CCN(C(=O)NCc2ccccc2Cn2cncn2)CC1`, the cytotoxicity at 10 µM was determined as 3.98%.

As for `O=C(CCCOc1cccc(F)c1)N1CCCC(n2cncn2)C1` (configuration not stated), the cytotoxicity at 10 µM was -13.2%.

In the case of `c1cc(CN2CCO[C@H]3[C@H](OCCN4CCCC4)CC[C@@H]32)ccn1`, the cytotoxicity at 10 µM is -1.95%.

Take `CN(C)S(=O)(=O)NCC1OCCc2cn(CC3CCOCC3)nc21` (configuration not stated): the cytotoxicity at 10 µM was 7.4%.

As to `CCSc1ccc(C(=O)Nc2c(C)nn(C(C)C)c2C)cn1`, the cytotoxicity at 10 µM is -24.4%.

As for `O=C(CCNS(=O)(=O)c1ccc(F)cc1)NCc1ccoc1`, the cytotoxicity at 10 µM was -6.08%.

On to `Cc1nccn1C1CCCN(C(=O)c2cc3ccccc3[nH]2)C1` (configuration not stated), for which the cytotoxicity at 10 µM is -12.2%.

Take `Cc1nccn1CCC1CCCCN1Cc1cnc(N(C)C)nc1` (configuration not stated): the cytotoxicity at 10 µM is 1.45%.

As for `COc1ccc(-c2noc([C@@H](C)NC(=O)CC(C)C)c2C(=O)O)cc1`, the cytotoxicity at 10 µM came out at 2.05%.

As to `O=C(CC1CC1)N1CCCC2(CCC(=O)N2CC2CC2)CC1` (configuration not stated), the cytotoxicity at 10 µM is 0.964%.

Regarding `CCCc1nc(C(=O)N[C@H]2COC[C@@H]2N2CCN(C)CC2)cs1`, the cytotoxicity at 10 µM is -23.8%.

As for `O=C(CS(=O)(=O)Cc1ccccc1)NC1CCCCNC1=O` (configuration not stated), the cytotoxicity at 10 µM was -1.46%.

Consider `CCc1ccc(CN2CCN(c3ncc(Cl)cn3)CC2)nc1`, for which the cytotoxicity at 10 µM came to 8.45%.

Consider `OC1(CN2CCC(Oc3cccc(C(F)(F)F)c3)CC2)CNCCOC1` (configuration not stated), for which the cytotoxicity at 10 µM is -5.43%.

For the compound `OC(COCc1ccccc1F)CN1CCC(Cn2cccn2)CC1` (configuration not stated), the cytotoxicity at 10 µM was -10.2%.

Take `O=C(Cc1cccnc1)N1CCCC2(CCN(CC3CCOCC3)C2)C1` (configuration not stated): the cytotoxicity at 10 µM was determined as 2%.

Regarding `CN1CCC(CNC(=O)NCc2ccc(F)cc2)CC1`, the cytotoxicity at 10 µM is -10.1%.

In the case of `Cc1cc(N(C)CCCn2cccn2)nc(N)n1`, the cytotoxicity at 10 µM came out at 0.423%.

Consider `Clc1cccc(-c2nc(CNC3CCc4ncnn4C3)co2)c1` (configuration not stated), for which the cytotoxicity at 10 µM came out at 2.56%.

In the case of `Cc1nn(C)c(N(C)C)c1CNC(C)c1cccc(OC(C)C)c1` (configuration not stated), the cytotoxicity at 10 µM is -7.76%.
